This is an account of results in ChEMBL document CHEMBL1177728, “Discovery and optimization of boronic acid based inhibitors of autotaxin” (J Med Chem, 2010).

For experiment [1], the target named is T1, Autotaxin (Homo sapiens, UniProt Q13822). Nature of the experiment: Inhibition of 6x-histidine-tagged human recombinant ATX expressed in HEK293 cells assessed as lysophosphatidulcholine release. The experiment is classed as cell-based. In short, it runs like this: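 LPC (18:1) choline release: ATX (~40 nM) secreted by transfected HEK293 cells into serum-free medium, TALON-purified, in 50 mM Tris-HCl pH 7.4 with 0.01% Triton X-100. Substrate added as 80 μM LPC with 10 mM MgCl2 and CaCl2, 3 h at 37 C.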

In experiment [2] the target is T1, Autotaxin. The experiment is described as follows: Inhibition of 6x-histidine-tagged human recombinant ATX expressed in HEK293 cells assessed as residual enzyme activity by lysophosphatidulcholine release assay. The experiment is classed as cell-based. In short, it runs like this: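 Residual activity in the LPC (18:1) choline release assay with purified His-tagged ATX (~40 nM), pH 7.4 Tris with 0.01% Triton X-100, 3 h at 37 C. Inhibitor titrated at 10 concentrations, 0.01–30 μM. Choline detected at 405 nm via choline oxidase/HRP/ABTS.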

For experiment [3], the target named is T1, Autotaxin. Nature of the experiment: Inhibition of 6x-histidine-tagged human recombinant ATX expressed in HEK293 cells assessed as lysophosphatidulcholine release at 5 uM. The experiment is classed as cell-based. In short, it runs like this: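 LPC (18:1) choline release: ATX (~40 nM) secreted by transfected HEK293 cells into serum-free medium, TALON-purified, in 50 mM Tris-HCl pH 7.4 with 0.01% Triton X-100. Substrate added as 80 μM LPC with 10 mM MgCl2 and CaCl2, 3 h at 37 C. Choline read at 405 nm by choline oxidase/HRP/ABTS with compound-absorbance correction. IC50 over 10 concentrations (0.01–30 μM); inhibition at 5 μM final.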

The target in experiment [4] is T1, Autotaxin. Nature of the experiment: Inhibition of 6x-histidine-tagged human recombinant ATX expressed in HEK293 cells using bisP-nitrophenyl phosphate as a substrate. The experiment is classed as cell-based.
Experiment [5] concerns the target T1, Autotaxin. The experiment is described as follows: Inhibition of 6x-histidine-tagged human recombinant ATX expressed in HEK293 cells assessed as residual activity using bisP-nitrophenyl phosphate as a substrate; values are per cent of control.

Usually IC50 stands for the concentration at which inhibition is half-maximal. As to `COc1cc(/C=C2\SC(=O)N(Cc3ccc(F)cc3)C2=O)ccc1OCc1cccc(C(=O)O)c1`, the IC50 in experiment [1] was determined as 2.05 µM. The Activity in experiment [2] turned out to be 42%. One may read the inhibition as the share of the control response that was lost under treatment. Regarding `O=C1S/C(=C\c2cccc(OCc3ccc(B(O)O)cc3)c2)C(=O)N1Cc1ccc(F)cc1`, in experiment [1], the IC50 turned out to be 0.0296 µM. Moreover, in experiment [3], the inhibition came out at 100%. What is called residual activity is the signal under treatment as a percentage of the control signal. Regarding `O=C1S/C(=C\c2ccc(OCc3ccccc3)cc2)C(=O)N1Cc1ccc(F)cc1`, the IC50 in experiment [4] (read-out: IC50) came to 0.7 µM. Also, in experiment [5], the residual activity amounted to 37%. As to `COc1cc(/C=C2\SC(=O)N(Cc3ccc(F)cc3Br)C2=O)ccc1OCc1ccc(C(=O)O)cc1`, the inhibition in experiment [3] is 51%. Same read-out and setting: the figure for `COc1cc(/C=C2/SC(=O)N(Cc3c(F)c(F)c(F)c(F)c3F)C2=O)ccc1OCc1ccc(C(=O)O)cc1` is 10%; for `COc1cc(/C=C2\SC(=O)N(Cc3ccc(C#N)cc3)C2=O)ccc1OCc1ccc(C(=O)O)cc1` it is 21%; for `COc1cccc(CN2C(=O)S/C(=C\c3ccc(OCc4ccc(C(=O)O)cc4)c(OC)c3)C2=O)c1` it is 20%. On the same count and under the same terms, the figure for `COc1cc(/C=C2\SC(=O)N(Cc3ccc(C(=O)O)cc3[N+](=O)[O-])C2=O)ccc1OCc1ccc(C(=O)O)cc1` is 31%; for `COc1cc(/C=C2\SC(=O)N(Cc3ccccc3F)C2=O)ccc1OCc1ccc(C(=O)O)cc1` it is 41%. For `COC(=O)c1ccc(COc2ccc(/C=C3\SC(=O)N(Cc4ccccc4)C3=O)cc2OC)cc1`, the concentration for half-maximal inhibition (IC50) in experiment [4] (read-out: IC50) amounted to 2.69 µM. Also, the residual activity in experiment [5] is 24%. As to `O=C1S/C(=C\c2ccc(OCc3ccccc3)cc2)C(=O)N1Cc1ccc([N+](=O)[O-])cc1`, in experiment [4] (read-out: IC50), the IC50 is over 100 µM. The same measure, in the same setting: for `O=C1S/C(=C\c2ccccc2)C(=O)N1Cc1ccc(F)cc1` the value was over 100 µM; for `COC(=O)c1ccc(COc2ccc(/C=C3\SC(=O)N(Cc4ccc(F)cc4)C3=O)cc2OC)cc1`, over 100 µM. For `COc1cc(/C=C2\SC(=O)N(CC(=O)c3ccc(Br)cc3)C2=O)ccc1OCc1ccc(C(=O)O)cc1`, the inhibition in experiment [3] came to 23%.

Regarding `COc1cc(/C=C2\SC(=O)N(Cc3cccnc3)C2=O)ccc1OCc1ccc(C(=O)O)cc1`, the inhibition in experiment [3] turned out to be 17%. Still for that read-out and setting: for `COc1cc(/C=C2\SC(=O)N(Cc3ccccn3)C2=O)ccc1OCc1ccc(C(=O)O)cc1` the value was 10%; for `COc1cc(/C=C2\SC(=O)N(Cc3ccccc3C(F)(F)F)C2=O)ccc1OCc1ccc(C(=O)O)cc1`, 28%; for `COc1cc(/C=C2\SC(=O)N(Cc3cccc(C#N)c3)C2=O)ccc1OCc1ccc(C(=O)O)cc1`, 44%. With `COc1cc(/C=C2\SC(=O)N(Cc3cccc(Br)c3)C2=O)ccc1OCc1ccc(C(=O)O)cc1`, in experiment [3], the inhibition worked out at 26%. In the case of `O=C1S/C(=C\c2ccc(OCc3ccc(B(O)O)cc3)cc2)C(=O)N1Cc1ccc(F)cc1`, the inhibition in experiment [3] came to 99%.

Consider `COc1cc(/C=C2\SC(=O)N(Cc3ccncc3)C2=O)ccc1OCc1ccc(C(=O)O)cc1`, for which the inhibition in experiment [3] stood at 13%. On to `COC(=O)c1ccc(CN2C(=O)S/C(=C\c3ccc(OCc4ccc(C(=O)O)cc4)c(OC)c3)C2=O)cc1`, for which, in experiment [3], the inhibition is 31%. For `C=CCN1C(=O)S/C(=C\c2ccc(OCc3ccc(C(=O)O)cc3)c(OC)c2)C1=O`, the inhibition in experiment [3] amounted to 19%.

Regarding `COc1cc(/C=C2\SC(=O)N(Cc3ccc(CC(=O)O)cc3)C2=O)ccc1OCc1ccc(C(=O)O)cc1`, the inhibition in experiment [3] stood at 42%.

For the compound `COc1cc(/C=C2\SC(=O)N(Cc3ccc(F)cc3C(F)(F)F)C2=O)ccc1OCc1ccc(C(=O)O)cc1`, the inhibition in experiment [3] came to 13%. For `COc1cc(/C=C2\SC(=O)N(Cc3ccccc3)C2=O)ccc1OCc1ccccc1`, the IC50 in experiment [4] (read-out: IC50) came out at 100 µM. As for `COc1cc(/C=C2\SC(=O)N(Cc3ccc(C(C)(C)C)cc3)C2=O)ccc1OCc1ccccc1`, in experiment [4] (hek293), the IC50 entry is recorded as “Not Active”. As to `COc1cc(/C=C2/SC(=O)N(Cc3c(Cl)cccc3Cl)C2=O)ccc1OCc1ccc(C(=O)O)cc1`, the inhibition in experiment [3] came out at 38%. On the same count and under the same terms, the figure for `COc1cc(/C=C2\SC(=O)N(Cc3ccccc3[N+](=O)[O-])C2=O)ccc1OCc1ccc(C(=O)O)cc1` is 38%; for `COc1cc(/C=C2\SC(=O)N(Cc3cccc(Cl)c3)C2=O)ccc1OCc1ccc(C(=O)O)cc1` it is 29%; for `COc1cc(/C=C2\SC(=O)N(CC(=O)c3ccc([N+](=O)[O-])cc3)C2=O)ccc1OCc1ccc(C(=O)O)cc1` it is 17%.

For the compound `COc1cc(/C=C2\SC(=O)N(Cc3ccccc3Cl)C2=O)ccc1OCc1ccc(C(=O)O)cc1`, the inhibition in experiment [3] stood at 57%. In the case of `O=C1S/C(=C\c2ccc(OCc3ccccc3)cc2)C(=O)N1Cc1ccccc1`, in experiment [4] (read-out: IC50), the 50% inhibitory concentration (IC50) came out at 2.69 µM. The residual activity in experiment [5] came to 32%. For the compound `COc1cc(/C=C2\SC(=O)N(Cc3ccccc3Br)C2=O)ccc1OCc1ccc(C(=O)O)cc1`, the inhibition in experiment [3] worked out at 72%. On the same count and under the same terms, for `COc1ccc(CN2C(=O)S/C(=C\c3ccc(OCc4ccc(C(=O)O)cc4)c(OC)c3)C2=O)cc1` the value was 11%. On the same count and under the same terms, the figure for `COc1cc(/C=C2\SC(=O)N(Cc3ccccc3C#N)C2=O)ccc1OCc1ccc(C(=O)O)cc1` is 17%.

For the compound `COc1cc(/C=C2\SC(=O)N(CC(=O)c3ccc(Cl)cc3)C2=O)ccc1OCc1ccc(C(=O)O)cc1`, the inhibition in experiment [3] turned out to be 35%.

As for `COc1cc(/C=C2\SC(=O)N(C(c3ccccc3)c3ccccc3)C2=O)ccc1OCc1ccc(C(=O)O)cc1`, the inhibition in experiment [3] is 4%. Consider `O=C1S/C(=C\c2ccccc2)C(=O)N1Cc1ccccc1`, for which the IC50 in experiment [4] (read-out: IC50) was over 100 µM.

Turning to `COc1cc(/C=C2\SC(=O)N(Cc3ccc(F)cc3)C2=O)ccc1OCc1ccccc1`, the IC50 in experiment [4] (read-out: IC50) was 5.87 µM. In experiment [5], the residual activity amounted to 12%. For the compound `O=C1S/C(=C\c2cccc(OCc3ccccc3B(O)O)c2)C(=O)N1Cc1ccc(F)cc1`, in experiment [1], the IC50 was over 5 µM. In addition, the inhibition in experiment [3] stood at 11%.

Take `COc1cc(/C=C2\SC(=O)N(C(C)c3ccccc3)C2=O)ccc1OCc1ccc(C(=O)O)cc1` (stereo not given): the inhibition in experiment [3] came out at 5%. In the case of `COc1cc(/C=C2\SC(=O)N(Cc3ccc(C(F)(F)F)cc3)C2=O)ccc1OCc1ccc(C(=O)O)cc1`, the inhibition in experiment [3] is 32%. Take `O=C1S/C(=C\c2ccc(OCc3ccccc3B(O)O)cc2)C(=O)N1Cc1ccc(F)cc1`: the concentration for half-maximal inhibition (IC50) in experiment [1] is over 5 µM. Further, the inhibition in experiment [3] was determined as 36%. Regarding `COC(=O)c1ccc(COc2ccc(/C=C3\SC(=O)N(Cc4ccc([N+](=O)[O-])cc4)C3=O)cc2OC)cc1`, the IC50 in experiment [4] (read-out: IC50) is 60.9 µM. The residual activity in experiment [5] came out at 31%. For the compound `CCCCCN1C(=O)S/C(=C\c2ccc(OCc3ccc(C(=O)O)cc3)c(OC)c2)C1=O`, the inhibition in experiment [3] worked out at 15%. For `COC(=O)c1ccc(COc2ccc(/C=C3\SC(=O)N(Cc4ccc(C(C)(C)C)cc4)C3=O)cc2OC)cc1`, the IC50 in experiment [4] (read-out: IC50) was over 100 µM. On to `O=C1S/C(=C\c2ccc(OCc3cccc(B(O)O)c3)cc2)C(=O)N1Cc1ccc(F)cc1`, for which the IC50 in experiment [1] came out at 0.0283 µM. For the same compound, the inhibition in experiment [3] is 99%. With `O=C1S/C(=C\c2ccccc2)C(=O)N1Cc1ccc([N+](=O)[O-])cc1`, the IC50 entry in experiment [4] (hek293) is “Not Active”. For the compound `COc1cc(/C=C2\SC(=O)N(Cc3ccc(C(=O)O)cc3)C2=O)ccc1OCc1ccc(C(=O)O)cc1`, in experiment [3], the inhibition was 49%. Still for that read-out and setting: the figure for `COc1cc(/C=C2\SC(=O)N(Cc3cccc(F)c3)C2=O)ccc1OCc1ccc(C(=O)O)cc1` is 64%. For the compound `COc1cc(/C=C2\SC(=O)N(Cc3ccc(Cl)cc3)C2=O)ccc1OCc1ccc(C(=O)O)cc1`, in experiment [3], the inhibition is 57%. The same measure, in the same setting: the figure for `COc1cc(/C=C2\SC(=O)N(Cc3ccc(C)cc3)C2=O)ccc1OCc1ccc(C(=O)O)cc1` is 11%; for `COc1cc(/C=C2\SC(=O)N(Cc3ccc(Br)cc3)C2=O)ccc1OCc1ccc(C(=O)O)cc1` it is 23%.

With `COc1cc(/C=C2\SC(=O)N(Cc3ccc([N+](=O)[O-])cc3)C2=O)ccc1OCc1ccccc1`, the IC50 in experiment [4] (read-out: IC50) is over 100 µM. With `COc1cc(/C=C2\SC(=O)N(Cc3cccc4ccccc34)C2=O)ccc1OCc1ccc(C(=O)O)cc1`, in experiment [3], the inhibition was found to be 13%. `CC(C)(C)c1ccc(CN2C(=O)S/C(=C\c3ccccc3)C2=O)cc1`: the IC50 result in experiment [4] (hek293) is “Not Active”. For the compound `COc1cc(/C=C2\SC(=O)N(CCN3C(=O)c4ccccc4C3=O)C2=O)ccc1OCc1ccc(C(=O)O)cc1`, the inhibition in experiment [3] amounted to 0%. Take `COc1cc(/C=C2\SC(=O)N(Cc3ccc(OC(F)(F)F)cc3)C2=O)ccc1OCc1ccc(C(=O)O)cc1`: in experiment [3], the inhibition amounted to 12%. On to `CC(C)(C)c1ccc(CN2C(=O)S/C(=C\c3ccc(OCc4ccccc4)cc3)C2=O)cc1`, for which the 50% inhibitory concentration (IC50) in experiment [4] (read-out: IC50) is over 100 µM. As for `COc1cc(/C=C2\SC(=O)N(Cc3cccc([N+](=O)[O-])c3)C2=O)ccc1OCc1ccc(C(=O)O)cc1`, the inhibition in experiment [3] was found to be 48%. The same measure, in the same setting: for `COC(=O)c1cccc(CN2C(=O)S/C(=C\c3ccc(OCc4ccc(C(=O)O)cc4)c(OC)c3)C2=O)c1` the value was 30%.

In the case of `COc1cc(/C=C2\SC(=O)N(Cc3cccc(C(F)(F)F)c3)C2=O)ccc1OCc1ccc(C(=O)O)cc1`, the inhibition in experiment [3] came out at 46%. Consider `O=C1S/C(=C\c2cccc(OCc3cccc(B(O)O)c3)c2)C(=O)N1Cc1ccc(F)cc1`, for which the IC50 in experiment [1] was 0.0119 µM. For the same compound, the inhibition in experiment [3] was 100%.
